# According to ChEMBL document CHEMBL1156332, “Polysubstituted pyrazoles, part 6. Synthesis of some 1-(4-chlorophenyl)-4-hydroxy-1H-pyrazol-3-carbonyl derivatives linked to nitrogenous heterocyclic ring systems as potential antitumor agents” (2010):
# Key:
# Assay type in all cases: functional
# [1] = system: OVCAR-5; test: Growth inhibition of human OVCAR5 cells after 48 hrs by sulforhodamine B assay; conditions: OVCAR-5, 48 h
# How it was run: (§1)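 NCI 60-line panel, five concentrations (0.01–100 µM) from DMSO stock diluted in medium with gentamicin. Cells were plated 24 h before dosing, with time-zero plates fixed at drug addition, then exposed 48 h at 37 °C, 5% CO₂. Adherent cells were fixed with cold TCA (10% final) and suspension cells with 16% TCA. Staining used 0.4% SRB, solubilised in 10 mM Tris and read at 515 nm. GI₅₀ was taken from log concentration–% growth curves.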
# [2] = Cytotoxicity against human colon cancer cells after 48 hrs by sulforhodamine B assay; conditions: Cancer cell lines
# How it was run: (§2)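 NCI five-dose screen: about 60 human tumour lines grouped into nine subpanels were plated and incubated 24 h before dosing. Compounds went in as DMSO stock and were diluted in medium to five final concentrations (0.01–100 µM). Exposure was 48 h continuous at 37 °C, 5% CO₂, followed by TCA fixation and SRB staining read at 515 nm. Per-line GI₅₀, TGI and LC₅₀ came from log concentration–% growth curves, averaged per subpanel as MG-MID.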
# [3] = system: MDA-MB-468; test: Growth inhibition of human MDA-MB-468 cells after 48 hrs by sulforhodamine B assay; conditions: MDA-MB-468, 48 h; how it was run: as §1
# [4] = system: IGROV-1; test: Growth inhibition of human IGROV1 cells after 48 hrs by sulforhodamine B assay; conditions: IGROV-1, 48 h; how it was run: as §1
# [5] = system: MDA-MB-435; test: Growth inhibition of human MDA-MB-435 cells after 48 hrs by sulforhodamine B assay; conditions: MDA-MB-435, 48 h; how it was run: as §1
# [6] = system: SF-539; test: Growth inhibition of human SF539 cells after 48 hrs by sulforhodamine B assay; conditions: SF-539, 48 h
# How it was run: (§3)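 Adherent lines plated and held 24 h at 37 °C, 5% CO2, 100% humidity; time-zero plates TCA-fixed at drug addition. Drugs from DMSO stocks were made into five concentrations by 10-fold or half-log serial dilution and applied for 48 h continuous exposure. Cells were fixed with cold TCA (10% final) for 60 min at 4 °C, then stained with 0.4% SRB in 1% acetic acid for 10 min. Dye was solubilized in 10 mM Tris base and read at 515 nm. GI50 was taken from log concentration–growth curves.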
# [7] = system: OVCAR-3; test: Growth inhibition of human OVCAR-3 cells after 48 hrs by sulforhodamine B assay; conditions: OVCAR-3, 48 h; how it was run: as §1
# [8] = system: HCT-116; test: Growth inhibition of human HCT116 cells after 48 hrs by sulforhodamine B assay; conditions: HCT-116, 48 h; how it was run: as §1
# [9] = system: U-251; test: Growth inhibition of human U251 cells after 48 hrs by sulforhodamine B assay; conditions: U-251, 48 h; how it was run: as §3
# [10] = system: NCI-H226; test: Growth inhibition of human NCI-H226 cells after 48 hrs by sulforhodamine B assay; conditions: NCI-H226, 48 h; how it was run: as §1
# [11] = Cytotoxicity against human leukemia cells after 48 hrs by sulforhodamine B assay; conditions: Leukemia cell; how it was run: as §2
# [12] = system: MCF7; test: Growth inhibition of human MCF7 cells after 48 hrs by sulforhodamine B assay; conditions: MCF7, 48 h; how it was run: as §1
# [13] = system: NCI-H460; test: Growth inhibition of human NCI-H460 cells after 48 hrs by sulforhodamine B assay; conditions: NCI-H460, 48 h; how it was run: as §1
# [14] = system: SF-268; test: Growth inhibition of human SF268 cells after 48 hrs by sulforhodamine B assay; conditions: SF-268, 48 h; how it was run: as §1
# [15] = system: RPMI-8226; test: Growth inhibition of human RPMI8226 cells after 48 hrs by sulforhodamine B assay; conditions: RPMI-8226, 48 h; how it was run: as §1
# [16] = system: K562; test: Growth inhibition of human K562 cells after 48 hrs by sulforhodamine B assay; conditions: K562, 48 h; how it was run: as §1
# [17] = Cytotoxicity against human prostate cancer cells after 48 hrs by sulforhodamine B assay; conditions: Cancer cell lines; how it was run: as §2
# [18] = system: SNB-75; test: Growth inhibition of human SNB75 cells after 48 hrs by sulforhodamine B assay; conditions: SNB-75, 48 h; how it was run: as §3
# [19] = system: ACHN; test: Growth inhibition of human ACHN cells after 48 hrs by sulforhodamine B assay; how it was run: as §1
# [20] = Cytotoxicity against human lung cancer cells after 48 hrs by sulforhodamine B assay; conditions: Cancer cell lines; how it was run: as §2
# [21] = Growth inhibition of human Hs 578T cells after 48 hrs by sulforhodamine B assay; how it was run: as §1
# [22] = Cytotoxicity against human breast cancer cells after 48 hrs by sulforhodamine B assay; conditions: Cancer cell lines; how it was run: as §2
# [23] = system: HOP-92; test: Growth inhibition of human HOP92 cells after 48 hrs by sulforhodamine B assay; conditions: HOP-92, 48 h; how it was run: as §1
# [24] = system: KM12; test: Growth inhibition of human KM12 cells after 48 hrs by sulforhodamine B assay; conditions: KM12, 48 h; how it was run: as §1
# [25] = system: SN12C; test: Growth inhibition of human SN12C cells after 48 hrs by sulforhodamine B assay; how it was run: as §3
# [26] = system: 786-0; test: Growth inhibition of human 786-0 cells after 48 hrs by sulforhodamine B assay; conditions: 786-0, 48 h; how it was run: as §1
# [27] = Cytotoxicity against human renal cancer cells after 48 hrs by sulforhodamine B assay; conditions: Cancer cell lines; how it was run: as §2
# [28] = system: SW-620; test: Growth inhibition of human SW620 cells after 48 hrs by sulforhodamine B assay; conditions: SW-620, 48 h; how it was run: as §3
# [29] = system: M14; test: Growth inhibition of human M14 cells after 48 hrs by sulforhodamine B assay; conditions: M14, 48 h; how it was run: as §1
# [30] = system: HCT-15; test: Growth inhibition of human HCT15 cells after 48 hrs by sulforhodamine B assay; conditions: HCT-15, 48 h; how it was run: as §1
# [31] = system: TK-10; test: Growth inhibition of human TK10 cells after 48 hrs by sulforhodamine B assay; conditions: TK-10, 48 h; how it was run: as §3
# [32] = system: NCI/ADR-RES; test: Growth inhibition of human NCI/ADR-RES cells after 48 hrs by sulforhodamine B assay; how it was run: as §1
# [33] = system: HT-29; test: Growth inhibition of human HT-29 cells after 48 hrs by sulforhodamine B assay; conditions: HT-29, 48 h; how it was run: as §1
# [34] = system: UACC-62; test: Growth inhibition of human UACC62 cells after 48 hrs by sulforhodamine B assay; conditions: UACC-62, 48 h; how it was run: as §3
# [35] = system: OVCAR-4; test: Growth inhibition of human OVCAR4 cells after 48 hrs by sulforhodamine B assay; conditions: OVCAR-4, 48 h; how it was run: as §1
# [36] = system: SK-OV-3; test: Growth inhibition of human SKOV3 cells after 48 hrs by sulforhodamine B assay; conditions: SK-OV-3, 48 h; how it was run: as §3
# [37] = system: UACC-257; test: Growth inhibition of human UACC257 cells after 48 hrs by sulforhodamine B assay; conditions: UACC-257, 48 h; how it was run: as §3
# [38] = system: OVCAR-8; test: Growth inhibition of human OVCAR8 cells after 48 hrs by sulforhodamine B assay; conditions: OVCAR-8, 48 h; how it was run: as §1
# [39] = system: SNB-19; test: Growth inhibition of human SNB19 cells after 48 hrs by sulforhodamine B assay; conditions: SNB-19, 48 h; how it was run: as §3
# [40] = system: HOP-62; test: Growth inhibition of human HOP62 cells after 48 hrs by sulforhodamine B assay; conditions: HOP-62, 48 h; how it was run: as §1
# [41] = system: DU-145; test: Growth inhibition of human DU145 cells after 48 hrs by sulforhodamine B assay; conditions: DU-145, 48 h; how it was run: as §1
compound,measurement,setting,value
O=C(c1nn(-c2ccc(Cl)cc2)cc1O)n1nc(-c2ccco2)cc1C(F)(F)F,GI50,[1],2.6 µM
same,GI50,[2],4.59 µM
same,TGI,[2],88.5 µM
same,GI50,[3],4.66 µM
same,GI50,[4],0.92 µM
same,GI50,[5],1.97 µM
same,GI50,[6],2.81 µM
same,GI50,[7],1.72 µM
same,GI50,[8],2 µM
same,GI50,[9],5.86 µM
same,GI50,[10],2.71 µM
same,GI50,[11],1.76 µM
same,TGI,[11],80.7 µM
same,GI50,[12],3.51 µM
same,GI50,[13],0.78 µM
same,GI50,[14],3.63 µM
same,GI50,[15],1.42 µM
same,GI50,[16],1.72 µM
same,GI50,[17],18.4 µM
same,GI50,[18],0.82 µM
same,GI50,[19],2.53 µM
same,GI50,[20],3.19 µM
same,TGI,[20],78.9 µM
same,GI50,[21],0.64 µM
same,GI50,[22],3.07 µM
same,TGI,[22],77 µM
same,GI50,[23],4.9 µM
same,GI50,[24],5.88 µM
same,GI50,[25],5.18 µM
same,GI50,[26],6.6 µM
same,GI50,[27],3.85 µM
same,TGI,[27],75.6 µM
same,GI50,[28],4.75 µM
same,GI50,[29],4.28 µM
same,GI50,[30],1.44 µM
same,GI50,[31],1.45 µM
same,GI50,[32],1.6 µM
same,GI50,[33],4.56 µM
same,GI50,[34],2.16 µM
same,GI50,[35],2.43 µM
same,GI50,[36],3.55 µM
same,GI50,[37],2.67 µM
same,GI50,[38],1.88 µM
same,GI50,[39],4.37 µM
same,GI50,[40],1.98 µM
same,GI50,[41],10.5 µM
